The results in this text go back to ChEMBL document CHEMBL1129563, “Opioid antagonist activity of naltrexone-derived bivalent ligands: importance of a properly oriented molecular scaffold to guide "address" recognition at kappa opioid receptors” (J Med Chem, 1996).

In experiment [1] the target is Delta-type opioid receptor (Mus musculus) (UniProt P32300). Briefly: Ke value is obtained from IC50 ratio values when compared with delta opioid agonists in MVD preparations using DADLE as radioligand. In kind it is functional. Put shortly: (§1)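 Antagonism was tested on electrically stimulated guinea pig ileum (morphine, EK, DAMGO, U-50488) and mouse vas deferens (DADLE, DPDPE). Antagonist (usually 100 nM, some at 20 nM) was incubated 15 min before agonist. IC50 ratio is agonist IC50 with antagonist over control IC50 in the same preparation. Ke = [antagonist]/(IC50 ratio − 1). Three or more replicates were run. Selectivity is given as Ke ratios.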

The target of experiment [2] is Mu-type opioid receptor (Cavia porcellus) (UniProt P97266). Briefly: Ke value is obtained from IC50 ratio value when compared with Opioid receptor mu 1 agonist in Guinea pig Ileum using DAMGO as radioligand. In kind it is functional, tissue-based. In outline: as §1
In experiment [3] the target is Kappa-type opioid receptor (Cavia porcellus) (UniProt P41144). Briefly: Ke value was obtained from IC50 ratio values when compared with Opioid receptor kappa 1 agonist in Guinea pig Ileum using EK as radioligand. In kind it is functional, tissue-based. In outline:
as §1

Experiment [4] has as its system Delta-type opioid receptor. Kind of experiment: Delta opioid activity on Mouse vas deference using DADLE as standard. Put shortly:
as §1

The nature of experiment [5]: Kappa opioid activity was evaluated on electrically stimulated guinea pig ileum by using ethylketazocine (EK) as standard. The experiment is classed as tissue-based. Put shortly: as §1
The nature of experiment [6]: Mu opioid activity was evaluated on electrically stimulated guinea pig ileum by using morphine(M) as standard. In kind it is tissue-based. In outline:
as §1

Experiment [7] in a line: Selectivity ratio between morphine and ethylketazocine potencies in GPI and MVD preparations. Put shortly:
as §1

Experiment [8] can be described thus: Selectivity ratio between DADLE and ethylketazocine potencies in GPI and MVD preparations. In outline:
as §1

For experiment [9], the target named is T1, Mu-type opioid receptor (Cavia porcellus, UniProt P97266). Briefly: Opioid receptor mu 1 antagonistic activity in guinea pig ileum. In kind it is functional, tissue-based. Put shortly: as §1
The target in experiment [10] is T2, Opioid receptors; mu & kappa (Homo sapiens) (UniProt P41145+P35372). Briefly: Selectivity ratio between kappa to that of mu opioid receptor. The experiment is classed as protein assay. Put shortly: as §1
Experiment [11] concerns the target T3, Kappa-type opioid receptor (Cavia porcellus, UniProt P41144). Briefly: Binding affinity against Opioid receptor kappa 1 in Guinea pig brain membranes. In kind it is cell membranes, Membrane. In outline:
(§2)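 Competition binding against radioligands in guinea pig brain membranes. μ sites used [3H]DAMGO. κ sites used [3H]EK with 1 μM DAMGO, and δ sites used [3H]DADLE with 1 μM DAMGO. Ki is the geometric mean of three replicates. Selectivity is given as δ/μ and κ/μ Ki ratios.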

Experiment [12] concerns the target T4, Opioid receptors; mu & delta (Homo sapiens) (UniProt P41143+P35372). Briefly: Selectivity ratio between delta and mu opioid receptor from guinea pig brain membrane. In outline: as §2
Experiment [13] addresses T2, Opioid receptors; mu & kappa (Homo sapiens). Kind of experiment: Selectivity ratio between kappa and mu opioid receptor from guinea pig brain membrane. In outline: as §2
Experiment [14] has as its system Mus musculus. Kind of experiment: Antagonistic activity after subcutaneous administration (6.2 umol/kg) with a peak time of 30 mins in mice (using U-50488 as agonist, kappa selective). The experiment is classed as functional. The settings on record: sc, 0.5 h. In outline:
(§3)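 Tail-flick test in Swiss Webster mice. The antagonist was given sc at 6.2 μmol/kg, timed so its 30 min peak fell at the centre of the observation period. Morphine and U-50488 were given sc (μmol/kg) and DPDPE icv (nmol/mouse). Agonist ED50 was found in control and treated mice and expressed as the treated/control ED50 ratio.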

The test system of experiment [15] is Mus musculus. Briefly: Antagonistic activity after subcutaneous administration (6.2 umol/kg) with a peak time of 30 mins in mice (using morphine as agonist, mu selective). The experiment is classed as functional. The settings on record: sc, 0.5 h. Put shortly: as §3
Experiment [16] addresses T1, Mu-type opioid receptor. Kind of experiment: Binding affinity against Opioid receptor mu 1 in Guinea pig brain membranes. The experiment is classed as cell membranes, Membrane. In outline: as §2
The target in experiment [17] is T3, Kappa-type opioid receptor. Kind of experiment: Binding affinity against Kappa Opioid receptor in Guinea pig brain membranes. In kind it is cell membranes, Membrane. Put shortly: as §2
Experiment [18] has as its target Delta-type opioid receptor (Mus musculus) (UniProt P32300). Briefly: Ke value was obtained from IC50 ratio value when compared with delta opioid agonist in MVD preparations using DADLE as radioligand. The experiment is classed as functional. Put shortly:
as §1

Experiment [19] addresses Mu-type opioid receptor (Cavia porcellus) (UniProt P97266). Kind of experiment: Ke value was obtained from IC50 ratio value when compared with Opioid receptor mu 1 agonist in Guinea pig Ileum using DAMGO as radioligand. In kind it is functional, tissue-based. In outline:
as §1

In experiment [20] the target is Kappa-type opioid receptor (Cavia porcellus) (UniProt P41144). Briefly: Ke value was obtained from IC50 ratio value when compared with Opioid receptor kappa 1 agonist in Guinea pig Ileum using U-50488 as radioligand. In kind it is functional, tissue-based. In outline: as §1
For experiment [21] the target is unchanged. Briefly: Ke value was obtained from IC50 ratio value when compared with kappa opioid agonist in Guinea pig Ileum using EK as radioligand. In kind it is functional, tissue-based. Put shortly: as §1
The target of experiment [22] is Delta-type opioid receptor (Homo sapiens) (UniProt P41143). Briefly: Ke value was obtained from IC50 ratio value when compared with delta opioid agonist in […] using DPDPE as radioligand. The settings on record: target entry is the homologue from another species. The experiment is classed as functional, tissue-based.
Experiment [23] in a line: Ratio of antagonistic activity of treated/control; antinociceptive effect of DPDPE opioid agonist in Mice. The experiment is classed as functional. In outline:
as §3

Experiment [24] is described as follows: Ratio of antagonistic activity of treated/control; antinociceptive effect of U-50488 opioid agonist in Mice. In kind it is functional. Put shortly: as §3
A short description of experiment [25]: Ratio of antagonistic activity treated/control in Mice; antinociceptive effect of morphine opioid agonist in Mice. In kind it is functional. In outline:
as §3

Experiment [26] has as its target T4, Opioid receptors; mu & delta (Homo sapiens). Briefly: Selectivity ratio between delta to that of mu opioid receptor. In kind it is protein assay. In outline: as §1
The target in experiment [27] is Delta-type opioid receptor (Homo sapiens) (UniProt P41143). Briefly: Selectivity ratio between Ke value to that of DAMGO (using DADLE as agonist; delta agonist/DAMGO). In kind it is functional. Put shortly:
(§4)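 Ke values came from IC50 ratios (n ≥ 3) in GPI and MVD, with antagonist preincubated 15 min. Ke = [antagonist]/(IC50 ratio − 1). The reported ratio is Ke against a κ agonist (EK, U-50488) or δ agonist (DADLE, DPDPE) divided by Ke against DAMGO.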

For experiment [28], the target named is Kappa-type opioid receptor (Homo sapiens) (UniProt P41145). Kind of experiment: Selectivity ratio between Ke value to that of DAMGO (using EK as agonist; k agonist/DAMGO). In kind it is functional. Put shortly: as §4
Experiment [29] shares this target. Kind of experiment: Selectivity ratio between Ke value to that of DAMGO (using U-50488 as agonist; k agonist/DAMGO). The experiment is classed as functional. In outline:
as §4

The subject of experiment [30] is Mus musculus. Briefly: Antagonistic activity after […] with a peak time of 30 mins in mice (using DPDPE as agonist, delta selective). In kind it is functional. In outline: as §3
The target of experiment [31] is Delta-type opioid receptor (Homo sapiens) (UniProt P41143). Kind of experiment: Selectivity ratio between Ke value to that of DAMGO (using DPDPE as agonist; delta agonist/DAMGO). In kind it is functional. In outline: as §4

Sequence of Mu-type opioid receptor (Cavia porcellus) (P97266 whole entry): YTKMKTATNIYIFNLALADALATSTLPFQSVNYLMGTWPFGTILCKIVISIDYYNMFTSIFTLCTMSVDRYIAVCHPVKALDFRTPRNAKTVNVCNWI
T1 sequence (P97266 whole entry): as above
T2 sequence (P35372 whole entry, looked up): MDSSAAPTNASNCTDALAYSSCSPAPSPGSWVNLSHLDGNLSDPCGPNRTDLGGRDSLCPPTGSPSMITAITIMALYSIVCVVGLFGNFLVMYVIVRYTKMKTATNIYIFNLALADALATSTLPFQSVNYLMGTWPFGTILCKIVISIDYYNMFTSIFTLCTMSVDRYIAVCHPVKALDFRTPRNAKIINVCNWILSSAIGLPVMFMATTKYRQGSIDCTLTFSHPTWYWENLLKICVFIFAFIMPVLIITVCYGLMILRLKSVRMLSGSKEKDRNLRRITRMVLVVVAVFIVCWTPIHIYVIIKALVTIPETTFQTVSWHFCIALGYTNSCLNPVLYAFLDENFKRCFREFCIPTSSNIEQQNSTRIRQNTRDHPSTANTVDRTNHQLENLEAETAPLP
T2 sequence (P41145 whole entry, looked up): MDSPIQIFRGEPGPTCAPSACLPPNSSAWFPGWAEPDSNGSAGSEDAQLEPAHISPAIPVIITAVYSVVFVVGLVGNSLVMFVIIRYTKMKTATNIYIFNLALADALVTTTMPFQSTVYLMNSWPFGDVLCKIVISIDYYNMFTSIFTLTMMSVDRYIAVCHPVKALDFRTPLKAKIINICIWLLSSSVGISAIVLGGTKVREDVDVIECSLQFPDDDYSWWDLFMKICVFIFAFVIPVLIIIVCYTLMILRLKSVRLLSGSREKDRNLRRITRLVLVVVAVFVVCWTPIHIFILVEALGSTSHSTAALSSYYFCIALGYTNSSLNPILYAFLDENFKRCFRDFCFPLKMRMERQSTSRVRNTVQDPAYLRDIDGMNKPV
T4 sequence (P35372 whole entry, looked up): as the sequence (P35372 whole entry, looked up) above
T4 sequence (P41143 whole entry, looked up): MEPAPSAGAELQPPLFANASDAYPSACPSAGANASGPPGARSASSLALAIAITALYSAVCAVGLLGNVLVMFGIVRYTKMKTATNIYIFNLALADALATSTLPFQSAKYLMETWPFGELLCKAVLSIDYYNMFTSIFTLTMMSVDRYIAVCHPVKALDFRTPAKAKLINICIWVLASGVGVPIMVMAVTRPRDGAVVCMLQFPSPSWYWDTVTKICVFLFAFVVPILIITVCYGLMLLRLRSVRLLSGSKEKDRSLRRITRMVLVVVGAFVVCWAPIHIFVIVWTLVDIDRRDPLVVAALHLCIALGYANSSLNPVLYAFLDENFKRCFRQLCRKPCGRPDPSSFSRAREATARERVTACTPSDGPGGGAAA
Sequence of Delta-type opioid receptor (Homo sapiens) (P41143 whole entry): as the sequence (P41143 whole entry, looked up) above
Sequence of Delta-type opioid receptor (Mus musculus) (P32300 whole entry): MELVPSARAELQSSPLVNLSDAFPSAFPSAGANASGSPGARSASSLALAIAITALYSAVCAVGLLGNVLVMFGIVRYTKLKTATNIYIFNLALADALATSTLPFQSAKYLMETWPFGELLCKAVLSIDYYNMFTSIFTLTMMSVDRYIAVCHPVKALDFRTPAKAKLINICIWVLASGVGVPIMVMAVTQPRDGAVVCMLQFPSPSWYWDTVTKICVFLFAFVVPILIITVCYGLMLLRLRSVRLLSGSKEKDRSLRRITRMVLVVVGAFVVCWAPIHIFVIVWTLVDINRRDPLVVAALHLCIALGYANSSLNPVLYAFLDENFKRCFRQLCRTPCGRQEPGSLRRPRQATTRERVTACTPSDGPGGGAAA
Sequence of Kappa-type opioid receptor (Cavia porcellus) (P41144 whole entry): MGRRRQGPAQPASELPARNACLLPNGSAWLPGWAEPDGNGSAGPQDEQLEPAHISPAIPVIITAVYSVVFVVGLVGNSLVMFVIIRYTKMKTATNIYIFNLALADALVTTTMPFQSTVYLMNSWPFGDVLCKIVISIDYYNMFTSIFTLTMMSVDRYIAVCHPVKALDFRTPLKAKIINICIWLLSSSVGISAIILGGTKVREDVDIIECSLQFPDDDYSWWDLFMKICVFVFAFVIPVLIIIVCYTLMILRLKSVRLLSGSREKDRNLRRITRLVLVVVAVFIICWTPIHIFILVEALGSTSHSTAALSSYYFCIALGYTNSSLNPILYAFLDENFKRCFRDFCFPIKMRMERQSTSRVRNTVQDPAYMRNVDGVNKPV
Sequence of Kappa-type opioid receptor (Homo sapiens) (P41145 whole entry): as the sequence (P41145 whole entry, looked up) above
T3 sequence (P41144 whole entry): as the sequence (P41144 whole entry) above

As to `N#C[C@@]1(N)CC[C@@]2(O)[C@H]3Cc4ccc(O)c5c4C2(CCN3CC2CC2)[C@H]1O5`, the Ke in [1] came to 67 nM; in experiment [2] it was 1.3 nM; in [3] it was 6 nM. For the same compound, the IC50 ratio in experiment [4] worked out at 2.5; in [5] it was 17.5; in experiment [6] it was 79. Also, the Ke ratio was 4.7 in [7] and 52 in [8].
By IC50 is commonly meant the concentration at which inhibition is half-maximal. Read a high IC50 as weaker potency in that assay. Take `O=C1NC(=O)[C@@]2(CC[C@@]3(O)[C@H]4Cc5ccc(O)c6c5[C@@]3(CCN4CC3CC3)[C@H]2O6)N1`: on Mu-type opioid receptor [9], half-maximal inhibition (IC50) was put at 71 nM.
Take `NC(=O)[C@]1(N)CC[C@@]2(O)[C@H]3Cc4ccc(O)c5c4C2(CCN3CC2CC2)[C@H]1O5`: the Ke in experiment [2] stood at 9.8 nM; in experiment [3], 44 nM. The IC50 ratio is 0.89 in experiment [4], 3.3 in [5] and 11.2 in [6]. Besides, in [10], the Ke ratio came to 4.5.
Compound `N=C(N)[C@]1(N)CC[C@@]2(O)[C@H]3Cc4ccc(O)c5c4[C@@]2(CCN3CC2CC2)[C@H]1O5` showed an IC50 against Mu-type opioid receptor [9] of 18 nM.
As to `CC(=O)NC1=NC([C@]2(NC(C)=O)CC[C@@]3(O)[C@H]4Cc5ccc(O)c6c5C3(CCN4CC3CC3)[C@H]2O6)=N[C@]12CC[C@@]1(O)[C@H]3Cc4ccc(O)c5c4C1(CCN3CC1CC1)[C@H]2O5`, the values for the Ke in [2] and in [3] were 1.9 nM and 44 nM, respectively. The IC50 ratio in experiment [4] turned out to be 1.4; in experiment [5], 3.3; in experiment [6] it was 11.7. The Ke ratio in [7] came to 23.
As a reminder, the Ki is the dissociation constant of the complex between target and ligand, obtained from inhibition or displacement. Low readings indicate higher affinity, high ones lower affinity. As to `N[C@@]1(C2=NC(=O)[C@@]3(CC[C@@]4(O)[C@H]5Cc6ccc(O)c7c6C4(CCN5CC4CC4)[C@H]3O7)N2)CC[C@@]2(O)[C@H]3Cc4ccc(O)c5c4C2(CCN3CC2CC2)[C@H]1O5`, the inhibitory constant (Ki) in experiment [11] turned out to be 5.8 nM. The Ke in experiment [2] amounted to 0.46 nM. In addition, the IC50 ratio in experiment [4] was 0.87; in experiment [5], 1.1; in experiment [6], 11.8. Further, the results for the Ke ratio in [12] and in [13] were 151 and 5, respectively.
Turning to `NC1=NC([C@]2(N)CC[C@@]3(O)[C@H]4Cc5ccc(O)c6c5C3(CCN4CC3CC3)[C@H]2O6)=N[C@]12CC[C@@]1(O)[C@H]3Cc4ccc(O)c5c4C1(CCN3CC1CC1)[C@H]2O5`, the figures for the ED50 in the experiment with Mus musculus [14], in the experiment with Mus musculus [15] and in the experiment with Mus musculus [30] were 25.6 µmol/kg, 68.7 µmol/kg and 16 nM mouse-1, respectively. Moreover, the Ki on Mu-type opioid receptor [16] was found to be 0.98 nM; in [17] it was 88 nM. Moreover, the Ke is 57 nM in [18]; 0.07 nM in [19]; 4.7 nM in experiment [20]; 12 nM in experiment [21]; 66 nM in experiment [22]. The ED50 ratio is 0.66 in [23], 0.72 in experiment [24] and 4 in experiment [25]. For the same compound, the IC50 ratio in experiment [4] is 2.8; in [5], 9.1; in experiment [6], 65. The Ke ratio in [12] was 187; in experiment [26] it was 184; in experiment [13] it was 90; in experiment [10] it was 40; in [27], 814; in experiment [28], 171. Also, the figures for the Ke ratio in experiment [29] and in experiment [31] were 67 and 943, respectively.
Consider `N[C@]1(C(=O)O)CC[C@@]2(O)[C@H]3Cc4ccc(O)c5c4C2(CCN3CC2CC2)[C@H]1O5`, for which the Ke in [1] worked out at 139 nM; in experiment [2], 0.65 nM; in experiment [3], 19 nM. In addition, the IC50 ratio was determined as 1.7 in experiment [4], 6.2 in experiment [5] and 154 in [6]. The results for the Ke selectivity ratio in experiment [26] and in experiment [10] were 214 and 30, respectively.
Turning to `N[C@@]1(C(=O)O)CC[C@@]2(O)[C@H]3Cc4ccc(O)c5c4C2(CCN3CC2CC2)[C@H]1O5`, the Ke in [2] is 27 nM; in experiment [3], 10 nM. Besides, the IC50 ratio turned out to be 1.1 in [4], 1.9 in experiment [5] and 4.8 in experiment [6].
